We go through six molecules from ChEMBL document CHEMBL1641569, “Synthetic conjugates of genistein affecting proliferation and mitosis of cancer cells” (Bioorg Med Chem, 2011).

Assay [1] has as its system HCT-116. The experiment in a line: Cell cycle arrest in human HCT116 cells assessed as accumulation at G2/M phase after 24 hrs by propidium iodide staining-based flow cytometry. The format is functional. In short, it runs like this:
(§1)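 Subconfluent cultures exposed continuously to compound; floating and trypsinized adherent cells pooled, PBS-washed, fixed in ice-cold 70% ethanol 30 min, RNase (100 µg/mL) treated, stained with propidium iodide, DNA content measured by flow cytometry to give G1, S, G2/M, apoptotic (sub-G1) and polyploid fractions. Experiments repeated at least twice.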
(In general: A flow cytometer gives signals particle by particle.)

Assay [2] relates to HCT-116. Nature of the assay: Cytotoxicity against human HCT116 cells after 72 hrs by MTT assay. The format is functional, cell-based. The conditions noted are these: HCT-116, 72 h. On the technique in general: Tetrazolium assays rely on reduction of a dye to a coloured formazan, in cell work by metabolically active cells.
The subject of assay [3] is HCT-116. The experiment in a line: Inhibition of mitosis in human HCT116 cells assessed as mitotic index at 20 uM after 24 hrs by fluorescence assay. The assay is classed as functional. Put shortly: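 Cells treated 24 h, collected as for cell cycle analysis, cytospun, fixed in cold methanol, stained with 3 µM DAPI; mitotic cells counted among 1000 cells under 40× objective. Mean ± SD from three independent experiments.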

The subject of assay [4] is HCT-116. Nature of the assay: Cell cycle arrest in human HCT116 cells assessed as accumulation at G2/M phase at 5 to 20 uM after 24 hrs by propidium iodide staining-based flow cytometry. The format is functional. Put shortly:
as §1

A further assay deals with PC-3. The experiment in a line: Cytotoxicity against human PC3 cells after 72 hrs by MTT assay. The assay is classed as functional, cell-based. Conditions: PC-3, 72 h. Put shortly:
(§2)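 Cells seeded at 2 × 10³ per well, 24 h later exposed continuously 72 h to varying concentrations; then 0.5 mg/mL MTT in phenol red-free DMEM 3 h at 37 °C, formazan dissolved in 2-propanol/HCl, OD 570 nm. Viability relative to DMSO vehicle; IC50 = concentration reducing viability by 50%; triplicate wells, at least three independent experiments, mean ± SD.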

The test system of a further assay is T98G. Nature of the assay: Cytotoxicity against human T98G cells after 72 hrs by SRB assay. The format is functional, cell-based. Put shortly:
(§3)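 Cells plated at 2 × 10³ per well 24 h before continuous 72 h exposure to a concentration series; fixed with cold 50% TCA 1 h at 4 °C, stained with 0.4% sulforhodamine B in 1% acetic acid 30 min, bound dye extracted in 10 mM Tris base, OD 540 nm. Viability as % of DMSO control; IC50 = concentration reducing viability 50%; triplicates, ≥3 experiments.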
(In SRB staining, fixed cells bind dye roughly in proportion to their protein.)

For the next assay, the system named is LNCaP. Nature of the assay: Cytotoxicity against human LNCAP cells after 72 hrs by SRB assay. The format is functional, cell-based. In short, it runs like this:
as §3

A further assay deals with A549. The experiment in a line: Cytotoxicity against human A549 cells after 72 hrs by SRB assay. The assay is classed as functional, cell-based. The conditions noted are these: A549, 72 h. Put shortly: as §3
A further assay relates to HT-29. Nature of the assay: Cytotoxicity against human HT-29 cells after 72 hrs by SRB assay. The format is functional, cell-based. The conditions noted are these: HT-29, 72 h. Put shortly: as §3
The subject of a further assay is MCF7. Nature of the assay: Cytotoxicity against human MCF7 cells after 72 hrs by SRB assay. The assay is classed as functional, cell-based. The conditions noted are these: MCF7, 72 h. In short, it runs like this:
as §3

The test system of another assay is DU-145. Nature of the assay: Cytotoxicity against human DU145 cells after 72 hrs by MTT assay. The assay is classed as functional, cell-based. The conditions noted are these: DU-145, 72 h. In short, it runs like this: as §2
In a further assay the test system is LoVo. Nature of the assay: Cytotoxicity against human LoVo cells after 72 hrs by MTT assay. The assay is classed as functional, cell-based. In short, it runs like this: as §2
The test system of a further assay is SK-BR-3. Nature of the assay: Cytotoxicity against human SKBR3 cells after 72 hrs by SRB assay. The assay is classed as functional, cell-based. The conditions noted are these: SK-BR-3, 72 h. In short, it runs like this:
as §3

For a further assay, the system named is AGS. Nature of the assay: Cytotoxicity against human AGS cells after 72 hrs by MTT assay. The format is functional, cell-based. In short, it runs like this: as §2
The test system of the next assay is Caco-2. The experiment in a line: Cytotoxicity against human Caco2 cells after 72 hrs by MTT assay. The conditions noted are these: Caco-2, 72 h. The format is functional, cell-based. In short, it runs like this:
as §2

The source made the active and inactive calls. No cut-off for these calls is given here.

In the case of `CC(=O)OC[C@H]1O[C@H](OCCCCCOc2cc(O)c3c(=O)c(-c4ccc(O)cc4)coc3c2)C=C[C@@H]1OC(C)=O`, the values for the Activity entry in the assay with HCT-116 [1] and with HCT-116 [3] were “Dose-dependent effect” and 5.2, respectively. This molecule also displayed an IC50 in the assay on HCT-116 [2] of 8.45 µM.

Molecule `CC(=O)O[C@@H]1C=C[C@H](OCCOc2cc(O)c3c(=O)c(-c4ccc(O)cc4)coc3c2)O[C@H]1C` showed an IC50 in the assay with HCT-116 [2] of 9.32 µM. Besides, the Activity in the assay with HCT-116 [3] is given as 1.3. In the assay on HCT-116 [4], the result was inactive.

In the case of `CC(=O)OC[C@H]1O[C@@H](O[C@H]2C=C[C@@H](OCCCCCOc3cc(O)c4c(=O)c(-c5ccc(O)cc5)coc4c3)O[C@@H]2COC(C)=O)[C@H](OC(C)=O)[C@@H](OC(C)=O)[C@H]1OC(C)=O`, the concentration for half-maximal inhibition (IC50) with HCT-116 [2] was > 20 µM.

For the molecule `CCCO[C@H]1C=C[C@@H](OC(C)=O)[C@H](C)O1`, the IC50 in the assay on HCT-116 [2] worked out at 550 µM.

In the case of `O=c1c(-c2ccc(O)cc2)coc2cc(O)cc(O)c12` [GENISTEIN], the IC50 in the assay with PC-3 worked out at 65.2 µM; in the assay on T98G, 89.4 µM; with HCT-116 [2], 34.9 µM; in the assay with LNCaP, 30.7 µM; in the assay with A549, 43.1 µM; with HT-29, 52.8 µM. Further, the concentration for half-maximal inhibition (IC50) in the assay with MCF7 is 62.7 µM; with DU-145, 47.3 µM; in the assay with LoVo, 15.9 µM; with SK-BR-3 it was 96.7 µM; in the assay with AGS it was 41.7 µM; in the assay on Caco-2, > 100 µM. Also, the Activity in the assay on HCT-116 [3] is reported as 1.8.

`O=c1c(-c2ccc(O)cc2)coc2cc(OCCCO)cc(O)c12`: in the assay on HCT-116 [2], the IC50 was 23.9 µM.

One may read the IC50 as the concentration at which inhibition is half-maximal. Low values mean greater potency, high ones weaker potency.
